Measurements taken from article PMC3137751 (Biochemistry, 2010).
Values joined by “and” are separate entries in the source; they are usually repeats but may differ in a detail not shown here. Equal entries are not always repeated.

Key:
Type in all cases: biochemical, yeast
[1] = target: IDH1^G15D/IDH2 enzyme (tetrameric) (Saccharomyces cerevisiae, UniProt P28241+P28834, G26D); experiment: Diamide inhibition of catalytic activity
^-5IDH1/IDH2 enzyme = target: T1, ^-5IDH1/IDH2 enzyme (Saccharomyces cerevisiae, UniProt P28241+P28834); experiment: Ligand protection from diamide-induced inactivation
T1 sequence (P28834 17-360 limits assumed): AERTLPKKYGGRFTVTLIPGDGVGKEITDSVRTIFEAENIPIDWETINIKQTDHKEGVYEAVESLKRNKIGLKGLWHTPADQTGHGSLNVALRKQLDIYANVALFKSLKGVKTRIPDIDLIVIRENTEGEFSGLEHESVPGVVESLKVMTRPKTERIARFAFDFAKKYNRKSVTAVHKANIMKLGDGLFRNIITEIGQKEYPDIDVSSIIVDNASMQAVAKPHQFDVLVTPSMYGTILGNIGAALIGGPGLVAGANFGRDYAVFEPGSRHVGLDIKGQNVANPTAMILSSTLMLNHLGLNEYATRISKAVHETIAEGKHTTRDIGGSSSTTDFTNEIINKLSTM
T1 sequence (P28241 16-369): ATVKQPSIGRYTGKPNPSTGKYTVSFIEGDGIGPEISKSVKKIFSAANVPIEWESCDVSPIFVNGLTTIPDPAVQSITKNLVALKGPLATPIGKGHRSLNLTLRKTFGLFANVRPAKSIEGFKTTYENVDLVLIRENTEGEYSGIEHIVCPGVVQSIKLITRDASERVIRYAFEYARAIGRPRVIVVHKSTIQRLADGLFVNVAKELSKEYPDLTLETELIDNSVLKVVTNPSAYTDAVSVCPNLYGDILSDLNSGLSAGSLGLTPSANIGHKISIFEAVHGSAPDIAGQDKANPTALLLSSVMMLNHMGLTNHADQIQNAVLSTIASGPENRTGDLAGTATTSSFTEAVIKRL

[2] = target: T2, wild-type IDH1/IDH2 enzyme (Saccharomyces cerevisiae, UniProt P28241+P28834); experiment: as above
T2 sequence (P28834 12-360): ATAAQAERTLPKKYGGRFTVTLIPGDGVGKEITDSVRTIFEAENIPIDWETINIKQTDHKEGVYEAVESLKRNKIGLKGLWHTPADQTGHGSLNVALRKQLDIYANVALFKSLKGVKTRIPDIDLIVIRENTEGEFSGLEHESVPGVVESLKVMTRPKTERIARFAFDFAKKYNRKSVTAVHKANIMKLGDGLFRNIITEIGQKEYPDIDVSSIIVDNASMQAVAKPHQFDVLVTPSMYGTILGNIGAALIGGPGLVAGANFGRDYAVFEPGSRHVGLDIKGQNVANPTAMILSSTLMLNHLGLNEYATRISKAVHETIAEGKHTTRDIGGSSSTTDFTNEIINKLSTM
T2 sequence (P28241 16-369): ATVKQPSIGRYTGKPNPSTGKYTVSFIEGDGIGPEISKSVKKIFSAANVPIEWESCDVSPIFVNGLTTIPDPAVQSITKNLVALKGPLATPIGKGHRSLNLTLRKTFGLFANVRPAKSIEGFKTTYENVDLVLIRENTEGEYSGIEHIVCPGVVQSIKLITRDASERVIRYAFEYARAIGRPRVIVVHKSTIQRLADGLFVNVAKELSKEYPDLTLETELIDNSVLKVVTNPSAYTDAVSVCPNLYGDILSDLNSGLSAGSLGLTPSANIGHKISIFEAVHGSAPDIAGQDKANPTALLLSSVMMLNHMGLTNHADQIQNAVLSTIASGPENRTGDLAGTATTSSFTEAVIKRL

[3] = target: ^-5IDH1^G15D/IDH2 enzyme (tetrameric) (Saccharomyces cerevisiae, UniProt P28241+P28834, G26D); experiment: Diamide inhibition of catalytic activity
IDH1/IDH2 enzyme = target: T3, IDH1/IDH2 enzyme (Saccharomyces cerevisiae, UniProt P28241+P28834); conditions: no or low concentration (10 μM) of diamide, 2 h
T3 sequence (P28834 12-360): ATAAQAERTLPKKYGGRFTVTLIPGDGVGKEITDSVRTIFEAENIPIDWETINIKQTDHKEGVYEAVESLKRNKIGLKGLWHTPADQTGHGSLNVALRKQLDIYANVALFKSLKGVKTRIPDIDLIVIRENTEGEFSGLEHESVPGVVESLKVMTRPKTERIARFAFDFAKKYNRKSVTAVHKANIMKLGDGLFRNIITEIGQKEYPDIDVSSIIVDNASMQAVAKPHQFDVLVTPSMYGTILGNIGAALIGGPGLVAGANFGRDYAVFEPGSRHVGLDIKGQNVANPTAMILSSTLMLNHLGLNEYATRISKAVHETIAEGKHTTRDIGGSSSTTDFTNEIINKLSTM
T3 sequence (P28241 16-369): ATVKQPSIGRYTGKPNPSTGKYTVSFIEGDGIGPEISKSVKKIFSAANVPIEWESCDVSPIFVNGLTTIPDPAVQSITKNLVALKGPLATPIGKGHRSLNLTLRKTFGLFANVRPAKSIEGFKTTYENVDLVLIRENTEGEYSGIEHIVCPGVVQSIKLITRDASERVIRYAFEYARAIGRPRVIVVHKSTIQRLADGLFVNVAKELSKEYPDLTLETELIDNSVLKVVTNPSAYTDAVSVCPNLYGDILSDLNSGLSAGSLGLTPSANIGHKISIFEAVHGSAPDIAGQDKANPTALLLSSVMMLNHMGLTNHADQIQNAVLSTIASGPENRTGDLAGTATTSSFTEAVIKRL
Outline: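 Affinity-purified His-tagged enzyme (1 μM in 50 mM Tris-HCl pH 7.4) is treated 2 h on ice with 0 or 10 μM diamide. Then 3.5 μg samples are run on […] and stained with Coomassie blue to see the IDH2 Cys-150 disulfide band.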

[4] = target: ^-5IDH1/IDH2 enzyme (truncated, octameric) (Saccharomyces cerevisiae, UniProt P28241+P28834); experiment: Diamide inhibition of catalytic activity
[5] = target: T4, IDH1/IDH2 enzyme (wild-type, octameric) (Saccharomyces cerevisiae, UniProt P28241+P28834); experiment: Diamide inhibition of catalytic activity
T4 sequence (P28834 12-360): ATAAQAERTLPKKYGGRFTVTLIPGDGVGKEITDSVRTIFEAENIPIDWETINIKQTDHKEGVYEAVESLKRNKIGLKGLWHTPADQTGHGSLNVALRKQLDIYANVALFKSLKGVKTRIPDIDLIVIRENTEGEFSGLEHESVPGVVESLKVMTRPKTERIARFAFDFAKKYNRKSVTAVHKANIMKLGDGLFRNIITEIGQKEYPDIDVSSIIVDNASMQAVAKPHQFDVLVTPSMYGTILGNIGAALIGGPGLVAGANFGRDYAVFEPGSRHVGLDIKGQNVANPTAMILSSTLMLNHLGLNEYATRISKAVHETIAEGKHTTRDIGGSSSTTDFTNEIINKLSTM
T4 sequence (P28241 16-369): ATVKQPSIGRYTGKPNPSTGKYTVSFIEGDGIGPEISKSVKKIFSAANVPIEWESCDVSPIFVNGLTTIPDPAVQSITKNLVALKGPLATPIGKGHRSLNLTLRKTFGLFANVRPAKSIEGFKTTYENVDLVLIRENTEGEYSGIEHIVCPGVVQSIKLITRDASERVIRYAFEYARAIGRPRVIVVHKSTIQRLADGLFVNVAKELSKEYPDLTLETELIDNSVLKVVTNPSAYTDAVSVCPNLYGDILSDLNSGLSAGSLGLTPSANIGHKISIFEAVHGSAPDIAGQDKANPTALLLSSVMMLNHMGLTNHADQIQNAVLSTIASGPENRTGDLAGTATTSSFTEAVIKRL
Outline: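 Purified His-tagged enzyme (E. coli BL21-Gold (DE3), IPTG-induced, Ni-NTA purified) at 1 μM in 50 mM Tris-HCl pH 7.4 is held 2 h on ice with a range of diamide concentrations from a fresh water stock. Activity is then assayed (40 mM Tris-HCl pH 7.4, 1 mM D-isocitrate, 4 mM MgCl2, 0.5 mM NAD+; NADH formation, 24 °C). Untreated activity is set as 100%, and the 50% value is read from the graphs.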

IDH1^G15D/IDH2 enzyme = target: T5, IDH1^G15D/IDH2 enzyme (Saccharomyces cerevisiae, UniProt P28241+P28834, G26D); conditions: 10 μM diamide, 2 h
T5 sequence (P28834 12-360 G26D): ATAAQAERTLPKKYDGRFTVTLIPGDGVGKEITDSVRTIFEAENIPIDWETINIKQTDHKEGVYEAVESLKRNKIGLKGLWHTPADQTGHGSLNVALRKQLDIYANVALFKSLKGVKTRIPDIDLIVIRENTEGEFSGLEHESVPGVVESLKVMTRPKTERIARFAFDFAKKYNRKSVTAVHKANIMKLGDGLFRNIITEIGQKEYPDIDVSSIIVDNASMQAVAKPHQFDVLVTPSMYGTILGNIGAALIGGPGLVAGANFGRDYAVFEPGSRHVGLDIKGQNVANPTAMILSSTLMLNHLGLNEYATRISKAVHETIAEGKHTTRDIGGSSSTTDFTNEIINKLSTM
T5 sequence (P28241 16-369): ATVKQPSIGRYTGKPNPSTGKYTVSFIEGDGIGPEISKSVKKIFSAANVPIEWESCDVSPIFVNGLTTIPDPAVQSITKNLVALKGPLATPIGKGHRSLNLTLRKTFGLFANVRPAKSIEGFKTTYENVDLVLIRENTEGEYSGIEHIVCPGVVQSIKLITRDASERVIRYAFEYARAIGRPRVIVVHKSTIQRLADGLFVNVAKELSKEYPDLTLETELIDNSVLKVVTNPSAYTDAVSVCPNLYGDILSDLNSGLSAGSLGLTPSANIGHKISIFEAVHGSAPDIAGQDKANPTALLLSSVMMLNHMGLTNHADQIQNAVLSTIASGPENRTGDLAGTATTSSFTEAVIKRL

[6] = target: ^-5IDH1^D168K/IDH2 enzyme (tetrameric) (Saccharomyces cerevisiae, UniProt P28241+P28834, D179K); experiment: Diamide inhibition of catalytic activity
Chain of ^-5IDH1^D168K/IDH2 enzyme (tetrameric) (P28834 17-360 D179K, one chain of several): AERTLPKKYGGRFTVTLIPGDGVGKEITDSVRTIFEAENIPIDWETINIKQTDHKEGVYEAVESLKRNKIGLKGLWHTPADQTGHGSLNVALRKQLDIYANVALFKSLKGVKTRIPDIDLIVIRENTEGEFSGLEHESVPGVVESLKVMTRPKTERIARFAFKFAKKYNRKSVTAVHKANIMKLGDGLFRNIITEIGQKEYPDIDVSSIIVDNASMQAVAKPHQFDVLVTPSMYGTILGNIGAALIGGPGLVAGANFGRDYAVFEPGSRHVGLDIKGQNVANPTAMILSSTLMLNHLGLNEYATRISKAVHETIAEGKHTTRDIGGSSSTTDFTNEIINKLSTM

[7] = 2 h, read-out: reduction in activity

| effect of citrate preincubation on diamide inhibition (^-5IDH1/IDH2 enzyme; increasing citrate (0 to 100 mM), 4 mM MgCl2, 100 μM AMP before 0.16 mM diamide) | effect of citrate preincubation on diamide inhibition ([2]; 100 mM citrate, 4 mM MgCl2, 100 μM AMP for 15 min before 0.5 mM diamide) | SMILES | IC50 [1] | inhibition at 160 µM (^-5IDH1/IDH2 enzyme; [7]) | inhibition at 500 µM [2, 7] | IC50 [3] | formation of IDH2 Cys-150 disulfide bond (IDH1/IDH2 enzyme) | IC50 [4] | increase in sensitivity to diamide relative to the IDH1/IDH2 enzyme ([4]; ^-5IDH1/IDH2 vs IDH1/IDH2, 120 min) | IC50 [5] | formation of IDH2 Cys-150 disulfide bond (IDH1^G15D/IDH2 enzyme) | IC50 [6] |
| --- | --- | --- | --- | --- | --- | --- | --- | --- | --- | --- | --- | --- |
| – | – | CN(C)C(=O)/N=N/C(=O)N(C)C [diamide] | 6.5 µM | 43% | 63% | 7.5 µM | no formation of this bond | 160 µM | ~ 3 fold and 3 fold | 500 µM | most of the IDH2 subunit is present as the disulfide bond form | 13 µM |
| essentially no effect | no inhibition by diamide was observed | O=C(O)CC(O)(CC(=O)O)C(=O)O [citrate] | – | – | – | – | – | – | – | – | – | – |
